Measurements from article PMC6410374 (Biomaterials science, 2019).

Tests used:
[1] = target: fluorescein-labeled rabbit polyclonal IgG (Oryctolagus cuniculus, UniProt P01870); assay: Microplate-based titration of IgG against Z15_EAK/EAK coacervate; type: binding; conditions: constant concentration of EAK; data not shown
[2] = Congo red absorbance / fibrillization; type: physicochemical; conditions: EAK: upon exposure to high ionic strengths
Procedure, shortened: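 Congo red (1×, diluted from 10X stock in PBS) incubated with peptide for at least 1 h. Absorbance scanned across 400–600 nm on a microplate reader with 0 ms settle time. Peak position and shift read from spectra, with repeat scans over time.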

IgG^800 = assay: In vivo IgG^800 retention in mouse footpads; parameters: species or system C57BL/6 mice
Procedure, shortened: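 Female C57BL/6 mice, 8–12 weeks old, under isoflurane (5% induction, 3% maintenance). Fluorescent IgG800 premixed with peptide coacervate or EAK was injected subcutaneously into one footpad (28G needle) without hair removal. Imaged before injection and every two days with near-infrared imaging at 255 μm resolution. Injection-site ROI was normalized to a non-injected background ROI; the 5-min signal was set as 100% (0.065 μg/μl). Ex vivo scans were taken at 800 channel.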

humans = conditions: very low doses; idiosyncratic thrombocytopenia purpura; ref [13]; cited from earlier work
[3] = tested on: CD8 T cells from humans exposed to the human polyomavirus 2 protein; conditions: T cells of patients exposed to the virus; HLA-A*0201; ref [35]; cited from earlier work
IgG = conditions: read-out: binding constant for IgG; ref [20]; cited from earlier work

Sequence of fluorescein-labeled rabbit polyclonal IgG (P01870 101-323 limits assumed): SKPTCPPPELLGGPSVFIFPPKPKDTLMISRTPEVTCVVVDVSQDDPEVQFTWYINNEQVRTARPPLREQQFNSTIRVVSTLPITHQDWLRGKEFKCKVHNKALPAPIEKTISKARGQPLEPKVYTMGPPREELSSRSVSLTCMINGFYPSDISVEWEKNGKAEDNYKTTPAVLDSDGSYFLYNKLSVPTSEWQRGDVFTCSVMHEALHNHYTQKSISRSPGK

AEAEAKAKAEAEAKAK
affinity constants of IgG titrated against EAK [1]: ambiguous affinity constants | fibril formation kinetics [2]: almost instantaneously | IgG^800 retained in footpad (IgG^800; after 4 days, 5 min signal = 100%): 8% | antibody in draining lymph node (IgG^800; footpad injection, day 28): found in the draining lymph node

PRTX-100: Highly purified SpA developed as a therapeutic for idiosyncratic thrombocytopenia purpura
safety in phase-I clinical trials (humans): safe

RIPLPNLNEDLTCGN
T cell recall in vitro [3]: recalled in vitro

SpA: 42-kDa protein consisting of five homologous Fc-binding domains (E, D, A, B and C)
Kd (IgG): ~20 nM
